Results reported in ChEMBL document CHEMBL3108757, “Synthesis and cytostatic evaluation of 4-N-alkanoyl and 4-N-alkyl gemcitabine analogues” (J Med Chem, 2014).

Tests used:
L1210 = test: Cytostatic activity against mouse L1210 cells after 2 days by coulter counter analysis; type: functional, cell-based; details: L1210, 48 h
Procedure, shortened: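 Murine leukemia L1210 cultures exposed to compound, 2 days at 37 °C; living cells counted by Coulter counter; IC50 is the concentration inhibiting proliferation by 50%.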

[1] = biological target: Deoxycytidine kinase (Homo sapiens) (UniProt P27707); test: Activity at recombinant dCK (unknown origin) at 100 uM by HPLC analysis
Sequence of Deoxycytidine kinase (Homo sapiens) (P27707 whole entry, looked up): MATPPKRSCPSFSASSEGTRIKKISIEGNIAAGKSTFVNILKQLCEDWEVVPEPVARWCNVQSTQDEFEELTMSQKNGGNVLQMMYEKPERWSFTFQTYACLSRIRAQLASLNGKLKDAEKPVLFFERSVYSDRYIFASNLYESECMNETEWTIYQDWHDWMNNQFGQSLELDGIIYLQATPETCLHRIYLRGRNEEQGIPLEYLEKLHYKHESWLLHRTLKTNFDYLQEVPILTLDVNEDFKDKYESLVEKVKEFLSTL

HeLa = test: Cytostatic activity against human HeLa cells after 4 days by coulter counter analysis; type: functional, cell-based; details: 96 h
Procedure, shortened: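 HeLa cervix carcinoma cultures exposed to compound, 4 days at 37 °C; viable cells counted by Coulter counter; IC50 is the concentration giving 50% inhibition of proliferation.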

CCRF-CEM [2] = test: Cytostatic activity against human CEM cells after 3 days by coulter counter analysis; type: functional, cell-based; details: 72 h
Procedure, shortened: (§1)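 CEM T-lymphocyte cultures exposed to compound, 3 days at 37 °C; living cells counted by Coulter counter; IC50 is the concentration inhibiting proliferation by 50%.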

CCRF-CEM [3] = test: Cytostatic activity against human dCK-deficient CEM cells after 3 days by coulter counter analysis; type: functional, cell-based; details: 72 h; procedure, shortened: as §1
Serum [4] = test: Metabolic stability in human serum assessed as dFdU formation at 100 uM up to 240 mins by HPLC analysis; type: ADME, cell-free; details: 4 h
Procedure, shortened: (§2)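 Compound at 100 μM in 50% human serum in PBS, 37 °C; aliquots taken at 0, 60 and 240 min; reverse-phase RP-18 HPLC (acetonitrile/H₂O) resolving dFdU and gemcitabine.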

MCF7 = test: Cytostatic activity against human MCF7 cells after 4 days by coulter counter analysis; details: MCF7, 96 h
CCRF-CEM [5] = test: Ratio of IC50 for human dCK-deficient CEM cells to IC50 for human CEM cells; type: functional
Serum [6] = test: Prodrug conversion in human serum assessed as gemicitabine formation at 100 uM by HPLC analysis; type: ADME, cell-free; procedure, shortened: as §2
Liver [7] = test: Prodrug conversion in mouse liver assessed as dFdU formation at 100 uM by HPLC analysis; type: ADME, tissue-based
Procedure, shortened: (§3)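 Compound at 100 μM in murine liver extract in PBS, 37 °C; sampled at 0, 30 and 120 min; reverse-phase RP-18 HPLC (acetonitrile/H₂O) resolving dFdU and gemcitabine.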

Liver [8] = test: Prodrug conversion in mouse liver assessed as gemicitabine formation at 100 uM by HPLC analysis; type: ADME, tissue-based; procedure, shortened: as §3
Serum [9] = test: Prodrug conversion in human serum assessed as dFdU formation at 100 uM up to 240 mins by HPLC analysis; type: ADME, cell-free; details: 4 h; procedure, shortened: as §2
Liver [10] = test: Prodrug conversion in mouse liver at 100 uM after 2 hrs by HPLC analysis; type: ADME, tissue-based; procedure, shortened: as §3
Liver [11] = test: Prodrug conversion in mouse liver assessed as dFdU formation at 100 uM after 2 hrs by HPLC analysis; type: ADME, tissue-based; procedure, shortened: as §3

Work on `Nc1ccn([C@@H]2O[C@H](CO)[C@@H](O)C2(F)F)c(=O)n1` [GEMCITABINE] yielded an IC50 (L1210) of 13 nM, an Activity [1] of 15% and an IC50 (HeLa) of 9.9 nM. For the same molecule, the IC50 (CCRF-CEM [2]) was 69 nM, the IC50 (CCRF-CEM [3]) was 7600 nM and the Stability (Serum [4]) was “Unstable”. The IC50 (MCF7) was 7.2 nM.

For `C=CCCCCCCCCC(=O)Nc1ccn([C@@H]2O[C@H](CO)[C@@H](O)C2(F)F)c(=O)n1`, the IC50 (L1210) was 18 nM, the IC50 (HeLa) was 12 nM and the IC50 (CCRF-CEM [2]) was 71 nM. The IC50 (CCRF-CEM [3]) was 12000 nM and the IC50 (MCF7) was 6.2 nM.

`CCCC(CCC)C(=O)Nc1ccn([C@@H]2O[C@H](CO)[C@@H](O)C2(F)F)c(=O)n1` [LY-2334737] showed an IC50 (L1210) of 1100 nM, an IC50 (HeLa) of 760 nM and an IC50 (CCRF-CEM [2]) of 5200 nM. For the same molecule, the IC50 (CCRF-CEM [3]) was 161000 nM and the IC50 (MCF7) was 550 nM.

With `C=CCCCCCCCCCNc1ccn([C@@H]2O[C@H](CO)[C@@H](O)C2(F)F)c(=O)n1` the IC50 (L1210) was 7000 nM, the Ratio IC50 (CCRF-CEM [5]) was 4.6 and the IC50 (HeLa) was 3400 nM. For the same molecule, the IC50 (CCRF-CEM [2]) was 13000 nM, the IC50 (CCRF-CEM [3]) was 60000 nM and the IC50 (MCF7) was 28000 nM.

`C=CCCCCCCCCCCC(=O)Nc1ccn([C@@H]2O[C@H](CO)[C@@H](O)C2(F)F)c(=O)n1` showed an IC50 (L1210) of 21 nM, an Activity [1] of less than 1% and an IC50 (HeLa) of 13 nM. The IC50 (CCRF-CEM [2]) was 69 nM, the IC50 (CCRF-CEM [3]) was 6800 nM and the IC50 (MCF7) was 7.9 nM.

For `O=c1nc(NCCCCCCCCCCCF)ccn1[C@@H]1O[C@H](CO)[C@@H](O)C1(F)F`, the IC50 (L1210) was 28000 nM, the Ratio IC50 (CCRF-CEM [5]) was 4.8 and the IC50 (HeLa) was 17000 nM. The IC50 (CCRF-CEM [2]) was 28000 nM, the IC50 (CCRF-CEM [3]) was 134000 nM and the IC50 (MCF7) was 26000 nM.

`C=CCCCCCCC(=O)Nc1ccn([C@@H]2O[C@H](CO)[C@@H](O)C2(F)F)c(=O)n1` was tested, and the IC50 (L1210) was 24 nM, the IC50 (HeLa) was 42 nM and the IC50 (CCRF-CEM [2]) was 140 nM. It also gave an IC50 (CCRF-CEM [3]) of 20000 nM and an IC50 (MCF7) of 7.9 nM.

For `O=C(CCCCCCCCCCO)Nc1ccn([C@@H]2O[C@H](CO)[C@@H](O)C2(F)F)c(=O)n1`, the IC50 (L1210) was 23 nM, the IC50 (HeLa) was 49 nM and the IC50 (CCRF-CEM [2]) was 240 nM. The IC50 (CCRF-CEM [3]) was 19000 nM, the Drug metabolism (Serum [6]) was “Active” and the Drug metabolism (Liver [7]) was “Active”. The Drug metabolism (Liver [8]) was “Active”, the IC50 (MCF7) was 8.1 nM and the Drug metabolism (Serum [9]) was “Active”.

`CCCCCCCCCCC(=O)Nc1ccn([C@@H]2O[C@H](CO)[C@@H](O)C2(F)F)c(=O)n1` showed an IC50 (L1210) of 14 nM, an IC50 (HeLa) of 8.9 nM and an IC50 (CCRF-CEM [2]) of 60 nM. It also gave an IC50 (CCRF-CEM [3]) of 5800 nM and an IC50 (MCF7) of 5.3 nM.

`O=c1nc(NCCCCCCCCCCCO)ccn1[C@@H]1O[C@H](CO)[C@@H](O)C1(F)F` was tested, and the IC50 (L1210) was 29000 nM, the Stability (Liver [10]) was “Stable” and the “Ratio IC50” value (CCRF-CEM [5]) was 2. For the same molecule, the IC50 (HeLa) was 22000 nM, the Stability (Liver [11]) was “Stable” and the IC50 (CCRF-CEM [2]) was 86000 nM. For the same molecule, the IC50 (CCRF-CEM [3]) was 140000 nM, the Stability (Serum [6]) was “Stable” and the IC50 (MCF7) was 27000 nM. The Stability (Serum [9]) was “Stable”.

`O=C(CCCCCCCCCCF)Nc1ccn([C@@H]2O[C@H](CO)[C@@H](O)C2(F)F)c(=O)n1` gave an IC50 (L1210) of 53 nM, an Activity [1] of less than 1% and an IC50 (HeLa) of 11 nM. The IC50 (CCRF-CEM [2]) was 59 nM, the IC50 (CCRF-CEM [3]) was 7200 nM and the IC50 (MCF7) was 7.7 nM.
